ChEMBL document CHEMBL4325893, “Synthesis and antibacterial profiles of targeted triclosan derivatives” (2019)
≈ marks a conversion by molar mass, not a printed value.

Assays:
Staphylococcus aureus [1] = assay: Antibacterial activity against Staphylococcus aureus OCC 106 after 18 hrs; assay type: functional; details: OCC 106, 18 h
Outline: (§1)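 Broth microdilution in Nutrient Broth No. 2; stocks in ethanol diluted to 0.01–128 µg/ml (triclosan) or 0.25–256 µg/ml (glycosides). Overnight 37 °C NB2 cultures diluted 1 in 10^4 in saline and added to the dilutions. Incubation at 37 °C with agitation, OD read every 15 min; MIC is the lowest concentration preventing any OD rise after 18 h.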

Aeromonas hydrophila = assay: Antibacterial activity against Aeromonas hydrophila OCC 778 after 18 hrs; assay type: functional; details: OCC 778, 18 h; outline: as §1
Escherichia coli [2] = assay: Antibacterial activity against Escherichia coli ATCC 25922 after 18 hrs; assay type: functional; details: ATCC 25922, 18 h; outline: as §1
Staphylococcus aureus [3] = assay: Antibacterial activity against Staphylococcus aureus ATCC 29213 after 18 hrs; assay type: functional; details: ATCC 29213, 18 h; outline: as §1
[4] = system: Staphylococcus epidermidis; assay: Antibacterial activity against Staphylococcus epidermidis 155 after 18 hrs; assay type: functional; details: Staphylococcus epidermidis, 155, 18 h; outline: as §1
[5] = system: Salmonella enterica subsp. enterica serovar Abony; assay: Antibacterial activity against Salmonella enterica subspecies enterica serotype Abony NCTC 6017 after 18 hrs; assay type: functional; details: NCTC 6017, 18 h; outline: as §1
Streptococcus pyogenes = assay: Antibacterial activity against Streptococcus pyogenes ATCC 19615 after 18 hrs; assay type: functional; details: ATCC 19615, 18 h
Outline: (§2)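 Broth microdilution in Nutrient Broth No. 2. Ethanol stocks were diluted in broth to 0.01–128 µg/ml for triclosan and 0.25–256 µg/ml for glycosides. Overnight 37°C NB2 cultures were diluted 1 in 10^4 in saline and added to the wells. Plates were incubated at 37°C with OD read every 15 min after agitation. MIC was the lowest concentration giving no OD increase at 18 h.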

Citrobacter freundii [6] = assay: Antibacterial activity against Citrobacter freundii 8090 after 18 hrs; assay type: functional; details: Citrobacter freundii, 8090, 18 h; outline: as §1
[7] = Antibacterial activity against Salmonella enterica subspecies enterica serotype Poona NCTC 4840 after 18 hrs; assay type: functional, Salmonella enterica subsp. enterica serovar Poona; details: NCTC 4840, 18 h; outline: as §1
Escherichia coli [8] = assay: Antibacterial activity against Escherichia coli 700728 after 18 hrs; assay type: functional; details: Escherichia coli, 700728, 18 h; outline: as §1
Escherichia coli [9] = assay: Antibacterial activity against Escherichia coli ATCC 11775 after 18 hrs; assay type: functional; outline: as §1
Escherichia hermannii = assay: Antibacterial activity against Escherichia hermannii 33650 after 18 hrs; assay type: functional; details: Atlantibacter hermannii, 33650, 18 h; outline: as §1
Cronobacter sakazakii = assay: Antibacterial activity against Cronobacter sakazakii 29544 after 18 hrs; assay type: functional; details: Cronobacter sakazakii, 29544, 18 h; outline: as §1
Streptococcus viridans = assay: Antibacterial activity against Streptococcus viridans OCC 234 after 18 hrs; assay type: functional; details: OCC 234, 18 h; outline: as §2
[10] = system: Staphylococcus epidermidis; assay: Antibacterial activity against Staphylococcus epidermidis ATCC 14990 after 18 hrs; assay type: functional; details: ATCC 14990, 18 h; outline: as §1
Hafnia alvei = assay: Antibacterial activity against Hafnia alvei 13337 after 18 hrs; assay type: functional; details: Hafnia alvei, 13337, 18 h; outline: as §1
[11] = Antibacterial activity against Salmonella enterica subspecies enterica serotype Pullorum OCC 273 after 18 hrs; assay type: functional, Salmonella enterica subsp. enterica serovar Pullorum; details: OCC 273, 18 h; outline: as §1
Enterococcus faecalis [12] = assay: Antibacterial activity against Enterococcus faecalis ATCC 29212 after 18 hrs; assay type: functional; details: ATCC 29212, 18 h; outline: as §1
Pseudomonas aeruginosa = assay: Antibacterial activity against Pseudomonas aeruginosa ATCC 27853 after 18 hrs; assay type: functional; details: ATCC 27853, 18 h; outline: as §1
Enterococcus faecium = assay: Antibacterial activity against Enterococcus faecium ATCC 19434 after 18 hrs; assay type: functional; details: ATCC 19434, 18 h; outline: as §1
Staphylococcus aureus [13] = assay: Antibacterial activity against Staphylococcus aureus ATCC 6538P after 18 hrs; assay type: functional; outline: as §1
[14] = Antibacterial activity against Salmonella enterica subspecies enterica serotype Indiana OCC 597 after 18 hrs; assay type: functional, Salmonella enterica subsp. enterica serovar Indiana; details: OCC 597, 18 h; outline: as §1
Enterococcus faecalis [15] = assay: Antibacterial activity against Enterococcus faecalis ATCC 33186 after 18 hrs; assay type: functional; details: ATCC 33186, 18 h; outline: as §1
Streptococcus pneumoniae = assay: Antibacterial activity against Streptococcus pneumoniae ATCC 49619 after 18 hrs; assay type: functional; details: ATCC 49619, 18 h; outline: as §2
Escherichia coli [16] = assay: Antibacterial activity against Escherichia coli ATCC 35218 after 18 hrs; assay type: functional; details: ATCC 35218, 18 h; outline: as §1
Klebsiella pneumoniae = assay: Antibacterial activity against Klebsiella pneumoniae ATCC 10031 after 18 hrs; assay type: functional; details: ATCC 10031, 18 h; outline: as §1
[17] = Antibacterial activity against Salmonella enterica subspecies enterica serotype Nottingham NCTC 7832 after 18 hrs; assay type: functional, Salmonella enterica subsp. enterica serovar Nottingham; details: NCTC 7832, 18 h; outline: as §1
Citrobacter freundii [18] = assay: Antibacterial activity against Citrobacter freundii OCC 851 after 18 hrs; assay type: functional; details: OCC 851, 18 h; outline: as §1
Salmonella enteritidis = assay: Antibacterial activity against Salmonella enterica subspecies enterica serotype Enteritidis 13076 after 18 hrs; assay type: functional, Salmonella enterica subsp. enterica serovar Enteritidis; details: Salmonella enterica, 13076, 18 h; outline: as §1

MIC (Staphylococcus aureus [1]): 0.5 µg/mL (≈ 1.11 µM)
MIC (Aeromonas hydrophila): 256 µg/mL (≈ 567 µM)
MIC (Escherichia coli [2]): 0.5 to 32 µg/mL (≈ 1.11 to 70.8 µM)
MIC (Staphylococcus aureus [3]): 0.5 µg/mL (≈ 1.11 µM)
MIC [4]: 0.5 µg/mL (≈ 1.11 µM)
MIC [5]: 2 to 16 µg/mL (≈ 4.43 to 35.4 µM)
MIC (Streptococcus pyogenes): 128 µg/mL (≈ 283 µM)
MIC (Citrobacter freundii [6]): 8 µg/mL (≈ 17.7 µM)
MIC [7]: 2 to 16 µg/mL (≈ 4.43 to 35.4 µM)
MIC (Escherichia coli [8]): 0.5 to 32 µg/mL (≈ 1.11 to 70.8 µM)
MIC (Escherichia coli [9]): 0.5 to 32 µg/mL (≈ 1.11 to 70.8 µM)
MIC (Escherichia hermannii): 2 µg/mL (≈ 4.43 µM)
MIC (Cronobacter sakazakii): 8 µg/mL (≈ 17.7 µM)
MIC (Streptococcus viridans): 256 µg/mL (≈ 567 µM)
MIC [10]: 0.5 µg/mL (≈ 1.11 µM)
MIC (Hafnia alvei): 0.5 µg/mL (≈ 1.11 µM)
MIC [11]: 2 to 16 µg/mL (≈ 4.43 to 35.4 µM)
MIC (Enterococcus faecalis [12]): 128 µg/mL (≈ 283 µM)
MIC (Pseudomonas aeruginosa): > 256 µg/mL
MIC (Enterococcus faecium): > 256 µg/mL
MIC (Staphylococcus aureus [13]): 0.5 µg/mL (≈ 1.11 µM)
MIC [14]: 2 to 16 µg/mL (≈ 4.43 to 35.4 µM)
MIC (Enterococcus faecalis [15]): 128 µg/mL (≈ 283 µM)
MIC (Streptococcus pneumoniae): 128 µg/mL (≈ 283 µM)
MIC (Escherichia coli [16]): 0.5 to 32 µg/mL (≈ 1.11 to 70.8 µM)
MIC (Klebsiella pneumoniae): 0.5 µg/mL (≈ 1.11 µM)
MIC [17]: 2 to 16 µg/mL (≈ 4.43 to 35.4 µM)
MIC (Citrobacter freundii [18]): 8 µg/mL (≈ 17.7 µM)
MIC (Salmonella enteritidis): 2 to 16 µg/mL (≈ 4.43 to 35.4 µM)
SMILES: OC[C@H]1O[C@@H](Oc2cc(Cl)ccc2Oc2ccc(Cl)cc2Cl)[C@H](O)[C@@H](O)[C@H]1O
